We go through two compounds from paper PMC5995301 (International Journal of Nanomedicine, 2018).

The test system of data set [1] is human lung carcinoma (A549) cells. As to the kind of experiment: In vitro cytotoxic effect. It counts as cell-based. The essentials: (§1)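 Cells were seeded at 5×10^3 cells/well and grown 24 h at 37°C. LLC cells were grown in DMEM with 10% FBS and A549 cells in RPMI with 10% FBS. Cells were exposed to serially diluted test compound at 0.01–10 μg/mL PMX-equivalent for 48 h. WST-8 (CCK-8) was added for 2 h and absorbance read at 450 nm. Viability is % of untreated cells; mean ± SD, n=6.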

A short description of another data set: In vitro drug release. The note with it: basket 100 rpm. Type of data set: physicochemical.
Data set [2] is described as follows: Parallel artificial membrane permeability assay. It counts as in vitro ADME. The following applies: PAMPA, pH 6.8. The essentials:
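Donor wells held test compound diluted in PBS pH 6.8 to 200 μg/mL PMX-equivalent; acceptor wells held PBS pH 6.8. Plates were incubated 5 h at room temperature, then donor and acceptor were both sampled. Permeated PMX was quantified by HPLC at 254 nm.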

In the next data set the test system is LLC cells. In words: In vitro wound-healing assay, LLC cells. The note with it: equivalent to 0.5 μg/mL (0.84 μM) PMX, 48 h. Type of data set: cell-based. In a few lines: (§2)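 Cells were plated at 3×10^4 cells/well on collagen-coated plates, LLC in DMEM and A549 in RPMI, each with 10% FBS. They were grown 48 h at 37°C to near-confluence. A wound maker scratched the monolayer, which was washed twice with PBS pH 7.4. Cells were then exposed to test compound at 0.01–10 μg/mL PMX-equivalent for 48 h at 37°C. Phase-contrast images every 12 h; automated edge-detection mask gave the area.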

The nature of data set [3]: In vivo pharmacokinetic study in rats. The note with it: Sprague Dawley, rat, plasma, po, 20 mg/kg.
For a further data set, the system named is LLC tumor-bearing mice. In words: In vivo tumor growth inhibition in LLC tumor-bearing mice. Further details: species or system C57BL/6 mice. The essentials:
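Female C57BL/6 mice (20–25 g) received 1×10^6 LLC cells in 100 μL PBS pH 7.4 subcutaneously in the flank. At 80–100 mm3, mice were randomised into groups of 10 (untreated, oral daily, or IV once-weekly 20 mg/kg PMX in water). Oral groups were fasted 4 h before and 2 h after dosing. Calipers measured tumors every 3 days for 21 days; volume = a2×b×0.52. Mean ± SD, n=10.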

Data set [4] in a line: In vitro permeability across a Caco-2 cell monolayer. Type of data set: in vitro ADME. The following applies: human. The essentials:
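Caco-2 monolayers were grown on Transwell inserts (0.4 μm pores, 1.12 cm2). Test compound was applied. Transported samples were filtered (0.45 μm PVDF), and drug in them was quantified by HPLC-UV. The apparent permeability coefficient was calculated from the transported amount.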

The next data set deals with A549 cells. In words: In vitro wound-healing assay, A549 cells. The following applies: 48 h. It counts as cell-based, human. The essentials:
as §2

Data set [5] relates to Lewis lung carcinoma (LLC) cells. In words: In vitro cytotoxic effect. Type of data set: cell-based. The note with it: 48 h, read-out: Cell viability. The essentials: as §1
[6] abbreviates: once-weekly IV 20 mg/kg PMX, 3 weeks.

Take “2-hydroxypropyl-beta-cyclodextrin [HP-beta-CD]”: in data set [1] (A549 cells, excipient alone, amount matching the same molar concentration of PMX), the “Cell viability after the addition of excipient alone” value is listed as more than 80%.

Turning to `Nc1nc2[nH]cc(CCc3ccc(C(=O)N[C@@H](CCC(=O)O)C(=O)O)cc3)c2c(=O)[nH]1` [PMX, N-[4-[2-(2-amino-3,4-dihydro-4-oxo-7H-pyrrolo[2,3-d]pyrimidin-5-yl)-ethyl]-benzoyl]-L-glutamic acid], in “In vitro drug release” (0.1 N HCl pH 1.2, 37°C), the “Drug dissolved within 15 min” value is given as “More than 90%”. In the data set “In vitro drug release” (phosphate buffer pH 6.8, 37°C), the “Drug released within 15 min” value is listed as “More than 90%”. In [2], this compound yielded a Papp at 5 h, 200 μg/mL of 0.665 ± 0.207 ×10⁻⁶ cm/s. For the same compound, the Relative wound recovery with LLC cells is reported as 57.5%±5.76%. The viability at 8.37 µM in [1] (Homo sapiens, A549, 48 h, read-out: Cell viability) worked out at 52.2%. Also, the half-life in [3] was 7.03 ± 1.61 h. Moreover, in the data set with LLC tumor-bearing mice (once-a-day oral 20 mg/kg PMX in water, 21 days), the “Reduction in tumor volume and mass vs control mice” value was “did not show significant reductions in the tumor volume and mass”. Besides, in the data set on LLC tumor-bearing mice (setting [6]), the “Tumor volume lower than control group” value is on record as 49% and the “Tumor volume lower than oral PMX group” value came out at 46%. In addition, in [4], the Papp at 5 h, 100 μg/mL was 0.498 ± 0.096 ×10⁻⁶ cm/s. Moreover, in the data set with A549 cells (equivalent to 0.5 μg/mL (0.84 μM) PMX), the “Inhibition of cell proliferation/migration, fold higher than control cells” value is reported as 1.28 fold. In the data set on A549 cells (equivalent to 1 μg/mL (1.67 μM) PMX), the Wound recovery rate is 54.0%±5.09%. In addition, in data set [5], the viability at 0.08 µM was less than 80%, the viability at 0.84 µM was determined as 45.4% and the viability at 5 µg/mL came to 29.8%.
